Activity calls are given as the source filed them. The calls are words filed in the database; no cut-off is given here.
How the values were obtained:
Raji [1] = test: Cell cycle arrest in human Raji cells by assessed as accumulation at subG1 phase at 10 uM using propidium iodide staining by flow cytometry; type: functional
Procedure, shortened: (§1)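 Cells treated with 10 μM EGCG for 48 h, with or without SOD (5 U/mL) plus catalase (30 U/mL) in the medium. Harvested cells permeabilised in PBS with 0.1% Triton X-100 for 5 min on ice, stained with propidium iodide (50 μg/mL), and analysed by flow cytometry for sub-G1 fraction.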

Raji [2] = test: Induction of apoptosis in human Raji cells assessed as late apoptotic or secondary necrotic cells at 10 uM after 6 hrs by measuring phosphatidylserine translocation using annexin V-FITC/propidium iodide staining by FACS (reference value: 2.2 %); type: functional
HL-60 [3] = test: Induction of apoptosis in human HL60 cells assessed as intracellular caspase-3 activation after 24 hrs (reference value: 1.3 %); type: functional
Raji [4] = test: Induction of apoptosis in human Raji cells assessed as intracellular caspase-3 activation after 48 hrs (reference value: 3.4 %); type: functional
K562 [5] = test: Cytotoxicity against human K562 cells assessed as cell growth inhibition at 10 uM after 7 days by trypan blue based microscopic analysis; type: functional
Procedure, shortened: (§2)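 Cells seeded at 2 × 10^3 cells/mL in culture medium with 1 nM–10 μM compound and cultured 7 days. HL60 and Raji were grown in RPMI 1640, K562 in F-12, UT-7 in IMDM with TPO 10 ng/mL; all media had 10% heat-inactivated FBS, 37 °C, 5% CO2. Viable trypan blue-excluding cells counted by hemacytometer; growth rate = viable treated/viable untreated. Means ± SD.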

HL-60 [6] = test: Induction of apoptosis in human HL60 cells assessed as intracellular caspase-3 activation after 48 hrs (reference value: 1.3 %); type: functional
Raji [7] = test: Induction of myeloperoxidase expression in human Raji cells after 24 hrs by flow cytometry; type: functional
Procedure, shortened: (§3)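 Untreated cells seeded at 1 × 10^5 cells/mL and grown 24 h. Fixed/permeabilised with Cytofix/Cytoperm for 20 min on ice. Stained with mouse anti-MPO mAb (1% v/v) for 1 h at room temperature, then goat anti-mouse IgG-FITC (1% v/v) for 1 h in the dark. Basal intracellular MPO read by flow cytometry.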

Raji [8] = test: Growth inhibition against human Raji cells assessed as cell viability at 10 uM preincubated with N-acetyl-L-cysteine for 30 mins measured after 48 hrs by trypan blue based microscopic analysis; type: functional
Procedure, shortened: (§4)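 Cells preincubated 30 min at 37 °C with 10 mM NAC, then seeded (Raji 1 × 10^5, HL60 5 × 10^4 cells/mL) and treated with 10 μM EGCG for 48 h. Viable cells were counted after trypan blue exclusion by hemacytometer. Growth rate = viable treated/viable untreated cells. Means ± SD of more than three experiments in triplicate wells.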

Raji [9] = test: Induction of apoptosis in human Raji cells assessed as early apoptotic cells at 10 uM after 6 hrs by measuring phosphatidylserine translocation using annexin V-FITC/propidium iodide staining by FACS (reference value: 3.7 %); type: functional
Raji [10] = test: Growth inhibition against human Raji cells assessed as cell viability at 10 uM after 48 hrs by trypan blue based microscopic analysis in presence of superoxide dismutase and catalase; type: functional
Procedure, shortened: (§5)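 Raji cells were seeded at 1 × 10^5 cells/mL and HL60 at 5 × 10^4 cells/mL. Medium held SOD (5 U/mL), catalase (30 U/mL) or both, plus 10 μM EGCG, for 48 h. Viable cells counted after trypan blue by hemacytometer; growth rate relative to untreated. Means ± SD of more than three experiments in triplicate wells.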

K562 [11] = test: Induction of 67 kDa laminin receptor expression in human K562 cells after 24 hrs by flow cytometry analysis; type: functional, cell-based
Procedure, shortened: (§6)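 Untreated cells seeded at 1 × 10^5 cells/mL and grown 24 h. Harvested cells labelled with mouse anti-67 LR IgM in 0.5% BSA/PBS for 1 h on ice, then anti-mouse IgM-FITC for 30 min at 4 °C in the dark. Read by flow cytometry.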

Raji [12] = test: Growth inhibition against human Raji cells assessed as cell viability at 10 uM after 48 hrs by trypan blue based microscopic analysis in presence of superoxide dismutase; type: functional; procedure, shortened: as §5
HL-60 [13] = test: Growth inhibition against human HL60 cells assessed as cell viability at 10 uM after 24 hrs by trypan blue based microscopic analysis; type: functional
UT7 = test: Cytotoxicity against human UT7 cells assessed as cell growth inhibition at 10 uM after 7 days by trypan blue based microscopic analysis; type: functional; procedure, shortened: as §2
Raji [14] = test: Induction of apoptosis in human Raji cells assessed as necrotic cells at 10 uM by measuring phosphatidylserine translocation using annexin V-FITC/propidium iodide staining by FACS; type: functional, cell-based; conditions: TDE = time-dependent effect
HL-60 [15] = test: Cytotoxicity against human HL60 cells assessed as cell growth inhibition after 7 days by trypan blue based microscopic analysis; type: functional; procedure, shortened: as §2
Raji [16] = test: Induction of apoptosis in human Raji cells assessed as necrotic cells at 10 uM after 6 hrs by measuring phosphatidylserine translocation using annexin V-FITC/propidium iodide staining by FACS (reference value: 3.4 %); type: functional
HL-60 [17] = test: Growth inhibition against human HL60 cells assessed as cell viability at 10 uM after 48 hrs by trypan blue based microscopic analysis in presence of catalase; type: functional; procedure, shortened: as §5
Raji [18] = test: Induction of apoptosis in human Raji cells assessed as necrotic cells at 10 uM after 24 hrs by measuring phosphatidylserine translocation using annexin V-FITC/propidium iodide staining by FACS (reference value: 3.4 %); type: functional
Raji [19] = test: Induction of apoptosis in human Raji cells assessed as necrotic cells at 10 uM after 12 hrs by measuring phosphatidylserine translocation using annexin V-FITC/propidium iodide staining by FACS (reference value: 3.4 %); type: functional
Raji [20] = test: Growth inhibition against human Raji cells assessed as cell viability at 10 uM after 48 hrs by trypan blue based microscopic analysis in presence of catalase; type: functional; procedure, shortened: as §5
HL-60 [21] = test: Growth inhibition against human HL60 cells assessed as cell viability at 10 uM preincubated with N-acetyl-L-cysteine for 30 mins measured after 48 hrs by trypan blue based microscopic analysis; type: functional; procedure, shortened: as §4
Raji [22] = test: Induction of apoptosis in human Raji cells assessed as early apoptotic cells at 10 uM after 12 hrs by measuring phosphatidylserine translocation using annexin V-FITC/propidium iodide staining by FACS (reference value: 3.7 %); type: functional
HL-60 [23] = test: Growth inhibition against human HL60 cells assessed as cell viability at 10 uM after 48 hrs by trypan blue based microscopic analysis in presence of superoxide dismutase and catalase; type: functional; procedure, shortened: as §5
Raji [24] = test: Induction of apoptosis in human Raji cells assessed as early apoptotic cells at 10 uM after 24 hrs by measuring phosphatidylserine translocation using annexin V-FITC/propidium iodide staining by FACS (reference value: 3.7 %); type: functional
Raji [25] = test: Induction of apoptosis in human Raji cells assessed as late apoptotic or secondary necrotic cells at 10 uM after 12 hrs by measuring phosphatidylserine translocation using annexin V-FITC/propidium iodide staining by FACS (reference value: 2.2 %); type: functional
HL-60 [26] = test: Induction of myeloperoxidase expression in human HL60 cells after 24 hrs by flow cytometry; type: functional; procedure, shortened: as §3
HL-60 [27] = test: Induction of intracellular reactive oxygen species production in human HL60 cells at 10 uM after 1 to 3 hrs by flow cytometry; type: functional, cell-based
Procedure, shortened: (§7)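 Cells treated with 10 μM EGCG for 1 and 3 h. Then 1 × 10^5 cells stained with 5 μM H2-DCFDA for 25 min at 37 °C, washed and resuspended in PBS. Oxidised-probe fluorescence read by flow cytometry. Means ± SD of more than three separate experiments.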

K562 [28] = test: Induction of intracellular reactive oxygen species production in human K562 cells at 10 uM after 1 to 3 hrs by flow cytometry; type: functional, cell-based; procedure, shortened: as §7
Raji [29] = test: Growth inhibition against human Raji cells assessed as cell viability at 10 uM after 24 hrs by trypan blue based microscopic analysis; type: functional
Raji [30] = test: Cytotoxicity against human Raji cells assessed as cell growth inhibition after 7 days by trypan blue based microscopic analysis; type: functional; procedure, shortened: as §2
Raji [31] = test: Induction of apoptosis in human Raji cells assessed as late apoptotic or secondary necrotic cells at 10 uM after 24 hrs by measuring phosphatidylserine translocation using annexin V-FITC/propidium iodide staining by FACS (reference value: 2.2 %); type: functional
Raji [32] = test: Induction of apoptosis in human Raji cells assessed as intracellular caspase-3 activation after 24 hrs (reference value: 3.4 %); type: functional
Raji [33] = test: Induction of intracellular reactive oxygen species production in human Raji cells at 10 uM after 1 to 3 hrs by flow cytometry; type: functional, cell-based; procedure, shortened: as §7
HL-60 [34] = test: Cell cycle arrest in human HL60 cells by assessed as accumulation at subG1 phase at 10 uM using propidium iodide staining by flow cytometry; type: functional; procedure, shortened: as §1
HL-60 [35] = test: Induction of 67 kDa laminin receptor expression in human HL60 cells after 24 hrs by flow cytometry analysis; type: functional, cell-based; procedure, shortened: as §6
Raji [36] = test: Cell cycle arrest in human Raji cells by assessed as accumulation at subG1 phase at 10 uM using propidium iodide staining by flow cytometry in presence of superoxide dismutase and catalase; type: functional; procedure, shortened: as §1
K562 [37] = test: Induction of myeloperoxidase expression in human K562 cells after 24 hrs by flow cytometry; type: functional; procedure, shortened: as §3
HL-60 [38] = test: Growth inhibition against human HL60 cells assessed as cell viability at 10 uM after 48 hrs by trypan blue based microscopic analysis in presence of superoxide dismutase; type: functional; procedure, shortened: as §5
HL-60 [39] = test: Cell cycle arrest in human HL60 cells by assessed as accumulation at subG1 phase at 10 uM using propidium iodide staining by flow cytometry in presence of superoxide dismutase and catalase; type: functional; procedure, shortened: as §1

O=C(O[C@@H]1Cc2c(O)cc(O)cc2O[C@@H]1c1cc(O)c(O)c(O)c1)c1cc(O)c(O)c(O)c1 [EPIGALOCATECHIN GALLATE]
Activity (Raji [1]): 3.8%
Activity (Raji [2]): 4.5%
Activity (HL-60 [3]): 2.7%
Activity (Raji [4]): 5.4%
growth inhibition (GI) (K562 [5]): inactive
Activity (HL-60 [6]): 4.2%
Activity (Raji [7]): 4.5%
growth inhibition (GI) (Raji [8]): Active
Activity (Raji [9]): 5.1%
growth inhibition (GI) (Raji [10]): inactive
Activity (K562 [11]): Active
growth inhibition (GI) (Raji [12]): Active
Activity (HL-60 [13]): Active
growth inhibition (GI) (UT7): inactive
Activity (Raji [14]): tde
growth inhibition (GI) (HL-60 [15]): Dose-dependent effect
Activity (Raji [16]): 5.3%
growth inhibition (GI) (HL-60 [17]): Active
Activity (Raji [18]): 14.9%
Activity (Raji [19]): 6.7%
growth inhibition (GI) (Raji [20]): Active
growth inhibition (GI) (HL-60 [21]): Active
Activity (Raji [22]): 7.7%
growth inhibition (GI) (HL-60 [23]): inactive
Activity (Raji [24]): 8.5%
Activity (Raji [25]): 7.8%
Activity (HL-60 [26]): 49.2%
Activity (HL-60 [27]): inactive
Activity (K562 [28]): inactive
Activity (Raji [29]): Active
growth inhibition (GI) (Raji [30]): Dose-dependent effect
Activity (Raji [31]): 13%
Activity (Raji [32]): 3.5%
Activity (Raji [33]): inactive
Activity (HL-60 [34]): 45.9%
Activity (HL-60 [35]): Active
Activity (Raji [36]): 5.9%
Activity (K562 [37]): 14.3%
growth inhibition (GI) (HL-60 [38]): Active
Activity (HL-60 [39]): 2.6%

Reference: ChEMBL document CHEMBL1772988, “(-)-Epigallocatechin-3-O-gallate induces nonapoptotic cell death in leukemia cells independent of the 67 kDa laminin receptor” (2011)
